These results are taken from ChEMBL document CHEMBL1121557, “Chemistry, pharmacology, and structure-activity relationships with a new type of imidazolines exerting a specific bradycardic action at a cardiac site” (J Med Chem, 1980).

A short description of series [1]: EC30 ratio of contractility to atrial rate in isolated guinea pig atria. The format is functional, Cardiac atrium. A digest of the protocol:
(§1)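 Ratios of EC30 values from isolated guinea pig atria. Atrial rate was measured in spontaneously beating atria at 37 °C after at least 30 min of equilibration, until rate varied by no more than 5 beats/min. Contractility was measured in left atria driven at 2.5 Hz, 30 °C. Maximal driving frequency was found by stepwise pacing. Compound was added cumulatively, concentration doubled every 10 min.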

The species entered for series [2] is Rattus norvegicus. Description: Evaluated for decreased heart rate in spinal rats, relative activity was determined. The format is functional. A digest of the protocol: (§2)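 Male Chbb:THOM rats, 200–250 g, under pentobarbital sodium 50 mg/kg ip, atropine sulfate 1 mg/kg sc, trachea cannulated. Medulla cut at C1, brain destroyed, artificially ventilated. Jugular iv injections given cumulatively, dose doubled every 2 min, 3 doses per animal, top cumulative dose 10 mg/kg. ECG-triggered tachograph heart rate. D150 (dose lowering rate 150 beats/min) read graphically from log dose–response curves; n = 6 rats.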

The test system of series [3] is Rattus norvegicus. Kind of series: Dose required to decrease heart rate after iv injection to spinal rats. In kind it is functional. The gist of the method:
as §2

The nature of series [4]: Partition coefficient (logD7.4). To be noted: octanol/water, pH 7.4.
The species named for series [5] is Cavia porcellus. Description: Evaluated for decrease in contractility in isolated guinea pig atria. The format is functional. A digest of the protocol:
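Electrically driven left guinea pig atria (300–500 g, either sex) in modified Tyrode's gassed 98% O2/2% CO2, 30 °C, 1 g resting tension. Stimulation 3 ms rectangular pulses at 1.5× threshold, 2.5 Hz, after 20 min equilibration. Isometric force in grams. Concentrations added cumulatively, doubled every 10 min, one atrium per experiment. EC30 (30% fall from predrug value) read from curves.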

Series [6] in a line: EC30 ratio of maximal driving frequency to atrial rate in isolated guinea pig atria. In kind it is functional, Cardiac atrium. A digest of the protocol:
as §1

Series [7] in a line: Dissociation constant (pKa). In kind it is physicochemical.
Series [8] is filed under the species Cavia porcellus. Description: Evaluated for decrease in maximal driving frequency in isolated guinea pig atria. In kind it is functional. The gist of the method:
(§3)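 Guinea pig left atria in modified Tyrode's gassed 98% O2/2% CO2, 1 g resting tension, driven with 1 ms pulses at 3× threshold. Runs separated by 5 min at 0.5 Hz. Control is the mean of 3 predrug runs; the value is the mean of runs at 5 and 10 min after each cumulative addition, concentration doubled every 10 min. EC30 read from curves.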

The species named for series [9] is Cavia porcellus. Description: Evaluated for decrease in spontaneous frequency of atrial rate in isolated guinea pig atria. In kind it is functional. The conditions noted are these: Cardiac atrium. A digest of the protocol: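 Atria dissected from guinea pigs of various breeds (300–500 g, either sex) and suspended in modified Tyrode's solution gassed with 98% O2/2% CO2, resting tension 1 g. Spontaneously beating atria at 37 °C, equilibrated at least 30 min until rate stable within 5 beats/min. Drug added cumulatively, concentration doubled every 10 min. EC30 = concentration reducing predrug rate by 30%, read from curves.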

For series [10], the species on record is Cavia porcellus. Kind of series: Evaluated for increase in maximal driving frequency in isolated guinea pig atria. In kind it is functional. A digest of the protocol: as §3
Series [11] can be described thus: Ratio of contractility to atrial rate in isolated guinea pig atria. The format is functional, Cardiac atrium. The gist of the method: as §1

In brackets after ≈: the same amount, converted by molar mass.

As for `Brc1cccc(Br)c1N(CC1CC1)C1=NCCN1`, the values for the Ratio in [1] and in series [6] were 146 and 18, respectively. In addition, the Relative activity in the series listed under Rattus norvegicus [2] is listed as 1. In the series with Rattus norvegicus [3], this molecule returned a D150 of 0.62 mg/kg. In addition, the logD in series [4] was -1.12. Moreover, the EC30 was 95 µg/mL (≈ 255 µM) in the series listed under Cavia porcellus [5], 12 µg/mL (≈ 32.2 µM) in the series filed under Cavia porcellus [8] and 0.65 µg/mL (≈ 1.74 µM) in the series filed under Cavia porcellus [9]. The molecule also gave a pKa in series [7] of 10.9.
As to `C[N+](C)(C)CCOC(N)=O.[Cl-]` [CARBACHOL], the EC30 was found to be 0.09 µg/mL in the series filed under Cavia porcellus [10], 0.0065 µg/mL in the series listed under Cavia porcellus [5] and 0.029 µg/mL in the series listed under Cavia porcellus [9]. Moreover, the Ratio in series [11] is 0.22.

In general, logD refers to the decadic logarithm of the distribution of all forms, ionised or not, between an organic phase and buffer at a given pH. Lower therefore signals lower lipophilicity. One may read the EC30 as the concentration at which the effect reaches the 30% level. A higher EC30 goes with weaker potency. The pKa is the negative logarithm of the acid dissociation constant.
